Assay [1] relates to A549. Kind of assay: Cytotoxicity against human A549 cells after 48 hrs by MTT assay. To be noted: A549, 48 h. The format is functional, cell-based. The method in brief: (§1)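 Cells kept at 37 °C under 5% CO2, plated and allowed to attach for 24 h, then exposed in quadruplicate wells for 48 h to five saline-dissolved concentrations. IC50 is the mean of three independent experiments.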
For orientation: Tetrazolium assays rely on reduction of a dye to a coloured formazan, in cell work by metabolically active cells.

The subject of a further assay is HeLa. As to the kind of experiment: Cytotoxicity against human HeLa cells after 48 hrs by MTT assay. The format is functional, cell-based. The method in brief: as §1
The test system of another assay is SiHa. As to the kind of experiment: Cytotoxicity against human SiHa cells after 48 hrs by MTT assay. It counts as functional, cell-based. The method in brief:
as §1

The test system of assay [2] is A549. Kind of assay: Induction of cell cycle arrest in human A549 cells assessed as accumulation at sub-G1 phase at 0.5 uM after 48 hrs using propidium iodide staining by FACS analysis (reference value: 21.7 %). It counts as functional. (A flow cytometer gives signals particle by particle.)
Assay [3] has as its system A549. As to the kind of experiment: Induction of cell cycle arrest in human A549 cells assessed as accumulation at G1 phase at 0.5 uM after 48 hrs using propidium iodide staining by FACS analysis (reference value: 59.9 %). It counts as functional.
Assay [4] has as its system A549. As to the kind of experiment: Induction of cell cycle arrest in human A549 cells assessed as accumulation at S phase at 0.5 uM after 48 hrs using propidium iodide staining by FACS analysis (reference value: 36.7 %). The format is functional.
The test system of assay [5] is A549. Kind of assay: Induction of cell cycle arrest in human A549 cells assessed as accumulation at sub-G1 phase at 0.1 uM after 48 hrs using propidium iodide staining by FACS analysis (reference value: 21.7 %). It counts as functional.
Assay [6] concerns A549. Kind of assay: Induction of cell cycle arrest in human A549 cells assessed as accumulation at G1 phase at 0.1 uM after 48 hrs using propidium iodide staining by FACS analysis (reference value: 59.9 %). The format is functional.
The test system of assay [7] is A549. Kind of assay: Induction of cell cycle arrest in human A549 cells assessed as accumulation at S phase at 0.1 uM after 48 hrs using propidium iodide staining by FACS analysis (reference value: 36.7 %). The format is functional.
The subject of assay [8] is A549. Kind of assay: Induction of cell cycle arrest in human A549 cells assessed as accumulation at G2/M phase at 0.1 uM after 48 hrs using propidium iodide staining by FACS analysis (reference value: 3.2 %). It counts as functional.

Turning to `COc1cc([C@@H]2c3cc4c(cc3C[C@H]3COC(=O)[C@@H]32)OCO4)cc(OC)c1OC(=O)NCC(=O)N1CCN(C)CC1`, the IC50 in the assay on A549 [1] was found to be 3960 nM; with HeLa it was 703 nM; in the assay with SiHa, 4970 nM.
Regarding `COc1cc([C@@H]2c3cc4c(cc3C[C@H]3COC(=O)[C@@H]32)OCO4)cc(OC)c1OC(=O)NCC(=O)N1CCN(c2ccc(O)cc2)CC1`, the IC50 in the assay on A549 [1] was 2390 nM; in the assay with HeLa it was 7010 nM; with SiHa it was 4760 nM.
The like results for `COc1cc([C@@H]2c3cc4c(cc3C[C@H]3COC(=O)[C@@H]32)OCO4)cc(OC)c1OC(=O)NCC(=O)N1CCN(C2CCCC2)CC1` were, in that order, 1720 nM, 3070 nM and 135 nM.
The like results for `COc1cc([C@@H]2c3cc4c(cc3C[C@H]3COC(=O)[C@@H]32)OCO4)cc(OC)c1OC(=O)N[C@@H](Cc1ccccc1)C(=O)N1CCNCC1` were, in that order, 80.2 nM, 433 nM and 160 nM.
For `COc1cc([C@@H]2c3cc4c(cc3C[C@H]3COC(=O)[C@@H]32)OCO4)cc(OC)c1OC(=O)N[C@@H](CCSC)C(=O)N1CCN(c2ccc([N+](=O)[O-])cc2)CC1`, in that order: 183 nM, 191 nM and 160 nM.
As for `COc1cc([C@@H]2c3cc4c(cc3C[C@H]3COC(=O)[C@@H]32)OCO4)cc(OC)c1OC(=O)N[C@H](CCSC)C(=O)N1CCNCC1`, the IC50 is 208 nM in the assay with A549 [1], 203 nM in the assay with HeLa and 83.9 nM with SiHa.
With `COc1cc([C@@H]2c3cc4c(cc3C[C@H]3COC(=O)[C@@H]32)OCO4)cc(OC)c1O` [4'-DEMETHYLDEOXYPODOPHYLLOTOXIN], the figures for the IC50 with A549 [1], with HeLa and in the assay on SiHa were 3750 nM, 7430 nM and 2070 nM, respectively.
As for `COc1cc([C@@H]2c3cc4c(cc3C[C@H]3COC(=O)[C@@H]32)OCO4)cc(OC)c1OC` [DESOXYPODOPHYLLOTOXIN], the figures for the IC50 in the assay on A549 [1], in the assay on HeLa and in the assay on SiHa were 470 nM, 36000 nM and 10200 nM, respectively. The Activity in the assay on A549 [2] is given as 13.1%; with A549 [3], 85.5%; with A549 [4], 1.4%.
Regarding `COc1cc([C@@H]2c3cc4c(cc3[C@@H](O[C@@H]3O[C@@H]5CO[C@@H](C)O[C@H]5[C@H](O)[C@H]3O)[C@H]3COC(=O)[C@H]23)OCO4)cc(OC)c1O` [ETOPOSIDE], the figures for the IC50 in the assay on A549 [1], with HeLa and in the assay on SiHa were 14800 nM, 50600 nM and 30700 nM, respectively. Besides, the Activity is 4.1% with A549 [5], 26% in the assay on A549 [6], 59.4% in the assay on A549 [7] and 10.5% in the assay on A549 [8].

For orientation: IC50 means the point on the concentration scale where inhibition reaches its midpoint. Higher therefore signals weaker potency in that assay.
